Measured values from different studies.
Protocols differ between the studies behind these lines.
Organism: Trypanosoma brucei
Read-out: parasite growth

Compound	assay	system	setting	EC50 [µM]
COc1cc(C)c(C#N)c(SCC(=O)c2ccccc2)n1	resazurin	RHODESIENSE		32.9
CCCCCC(=O)NC(Cc1ccc(N)cc1)C(=O)NC(Cc1ccc(N)cc1)C(=O)NC(CC(C)C)C(=O)C1(C)CO1 (stereo not shown)	SYBR Green		72 h	< 0.5
O=c1c(O[C@@H]2O[C@H](CO)[C@@H](O)[C@H](O)[C@H]2O)c(-c2ccc(O)c(O)c2)oc2cc(O)cc(O)c12	resazurin		48 h	> 20
Cc1ccc(C(=O)Nc2ccc(S(=O)(=O)O)c3cc(S(=O)(=O)O)cc(S(=O)(=O)O)c23)cc1NC(=O)c1cccc(NC(=O)Nc2cccc(C(=O)Nc3cc(C(=O)Nc4ccc(S(=O)(=O)O)c5cc(S(=O)(=O)O)cc(S(=O)(=O)O)c45)ccc3C)c2)c1		RHODESIENSE		0.05
Cc1cc(C)c(C#N)c(NCC(O)c2ccc(F)cc2)n1 (stereo not shown)	resazurin	RHODESIENSE		7.86
Cc1ccc(Cn2cc(C(=O)N/N=C/c3ccc([N+](=O)[O-])s3)c(=O)c3cc(Cl)c(Cl)cc32)cc1	resazurin		72 h	> 4
C[C@@H]1C/C=C/C=C/C=C/C=C/[C@H](O[C@@H]2O[C@H](C)[C@@H](O)[C@H](N)[C@@H]2O)C[C@@H]2O[C@](O)(C[C@@H](O)C[C@H]3O[C@@H]3/C=C/C(=O)O1)C[C@H](O)[C@H]2C(=O)O	resazurin		48 h	12
Cc1ccc(Cn2cc(C(=O)N/N=C/c3ccc([N+](=O)[O-])o3)c(=O)c3cc(Cl)ccc32)cc1	resazurin		72 h	0.42
COc1ccc(C(=O)CSc2nc(C)cc(C)c2C#N)cc1	resazurin			> 64
N=C(N)c1ccc(OCCCCCOc2ccc(C(=N)N)cc2)cc1	SYBR Green	GAMBIENSE		0.009
